FXIIa inh: factor XIIa (human) inhibition; P00748; purified FXIIa, Boc-QGR-AMC fluorogenic substrate, 2 h; inhibition, % at 5 µM; hit rate 0.3% among 220,000; in the data active = inhibition above about 40%;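 also: 0% = enzyme with no compound and 100% = blank without enzyme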
FXIa inh: inhibitors of human coagulation factor XIa | P03951 | AID 798 | purified FXIa, Boc-Glu-Ala-Arg-AMC fluorogenic substrate | hit rate 0.14% among 220,000 | inhibition, % at 5 µM;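 active = inhibition of at least 40%; inactive = inhibition below 40%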;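 also: fluorescence of freed AMC excited at 355 nm; 0% = enzyme without compound and 100% = no enzyme blank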
Target sequence (P03951 19-387 limits assumed): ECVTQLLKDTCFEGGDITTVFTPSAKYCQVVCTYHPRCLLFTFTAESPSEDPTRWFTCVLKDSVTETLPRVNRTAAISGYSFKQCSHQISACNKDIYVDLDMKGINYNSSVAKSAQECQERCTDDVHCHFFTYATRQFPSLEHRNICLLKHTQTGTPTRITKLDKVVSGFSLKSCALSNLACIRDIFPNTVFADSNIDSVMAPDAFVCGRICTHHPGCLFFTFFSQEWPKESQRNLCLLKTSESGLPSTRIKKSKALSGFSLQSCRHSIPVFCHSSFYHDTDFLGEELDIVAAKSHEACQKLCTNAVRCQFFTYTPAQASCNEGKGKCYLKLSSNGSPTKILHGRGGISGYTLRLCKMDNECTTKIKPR
Target sequence (P03951 388-625 limits assumed): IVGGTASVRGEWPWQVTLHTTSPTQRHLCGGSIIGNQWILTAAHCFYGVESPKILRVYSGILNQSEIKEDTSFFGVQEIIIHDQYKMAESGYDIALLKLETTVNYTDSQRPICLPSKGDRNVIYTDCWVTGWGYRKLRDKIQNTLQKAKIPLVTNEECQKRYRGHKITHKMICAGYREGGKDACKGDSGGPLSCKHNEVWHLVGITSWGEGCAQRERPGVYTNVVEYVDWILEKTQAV
Thrombin inh: thrombin (human) inhibition | P00734 | alpha-thrombin, Boc-VPR-AMC fluorogenic substrate cleavage | inhibition, % at 5 µM | hit rate 0.26% among 220,000;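 active = inhibition at or above 40%; inactive = inhibition below 40%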;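 also: 0% = enzyme with no compound and 100% = wells without enzyme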
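System: human alpha-thrombin protein; Compound dosing: one concentration per compound, 5 µM, with 0.2% DMSO; Timing: reaction at room temperature; Technique: AMC fluorescence, 355/460 nm; Controls: enzyme without compound as high, wells lacking enzyme as low.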
KLK5 inh: inhibitors of human kallikrein 5; AID 873; recombinant hK5, fluorogenic AMC substrate cleavage; hit rate 0.59% among 210,000; Q9Y337; inhibition, % at 5 µM;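 active = inhibition of 40% or more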;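 also: 0% = enzyme controls without compound and 100% = no-enzyme blanks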
Tb hexokinase: T. brucei hexokinase 1 inhibition | inhibition, % at 10 µM | recombinant TbHK1, G6PDH-coupled NADH A340 | AID 1430 | hit rate 0.11% among 220,000;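 active = inhibition of 50% or more in the single-dose primary screen; inactive = inhibition below 50%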
* marks the source's active call; other numbers are inactive results; / = no result shown. Most compounds without a hit are left out; they make up all but 1.1% or so of the library.

SMILES	FXIIa inh	FXIa inh	Thrombin inh	KLK5 inh	Tb hexokinase
CNC(=S)NNC(=O)c1ccccc1Br	14	19	0	-8	-2
Cc1c(Cl)cnc(NC(=O)COC(=O)CCC(=O)c2cccs2)c1Cl	6	14	55*	-7	12
Cc1nc(/N=C\N(C)C)sc1C(=O)Nc1ccccc1	14	11	25	48*	-55
COc1ccccc1C(=O)N/C(=C\c1ccc2c(c1)OCO2)C(=O)NCCc1nc2ccccc2[nH]1	8	5	-1	-26	-15
Cc1ccc(S(=O)(=O)Nc2c(C)[nH]c(=O)[nH]c2=O)cc1C	2	9	1	-3	9
CCCNC(=S)N1CCC(NC(=O)Nc2ccc(C)cc2)CC1	14	0	-2	6	0
O=C(CCCN1C(=O)c2cccc3cccc(c23)C1=O)NCc1cccnc1	49*	36	20	39	-6
Cc1ccccc1C(=O)c1cccn1CC(=O)NC(C)c1ccc2c(c1)OCCO2 (centres undefined)	0	-6	1	-18	1
Cc1ccc(S(=O)(=O)N2CCOCC2)cc1C(=O)NCc1ccc2c(c1)OCO2	6	-3	-7	-2	-2
COc1ccc(C)cc1NC(=O)CSc1nnc(COc2ccc(Cl)cc2)n1Cc1ccco1	52*	15	-7	-3	17
c1ccc(-c2ccc(-c3csnn3)cc2)cc1	10	2	3	-9	4
CC(/C=N/n1c(-c2ccncc2)n[nH]c1=S)=C\c1ccco1	5	2	-5	1	-61
CCOc1ncccc1C(=O)OCC(=O)Nc1ccc(C(N)=O)cc1	45*	14	3	42*	-7
Cc1ccc(CSc2ncnc3c2cnn3-c2ccc(C)cc2)cc1	41*	22	21	45*	0
CCSc1nnc(N2C(=O)CC(c3ccsc3)C3=C2CC(C)(C)CC3=O)s1 (centres undefined)	18	5	9	53*	-4
COc1cccc(NC(=O)COc2ccc(S(=O)(=O)NC(C)C)cc2)c1	21	16	31	51*	-3
NC(=O)c1cccc(C(N)=O)n1	4	-4	-8	-3	0
CCN(CC)c1ccc2c(Cl)cc(=O)oc2c1	13	-1	-1	-67	-6
Cc1nn(CC(=O)N2CCc3ccccc3C2)c(C)c1[N+](=O)[O-]	85*	38	-1	22	-4
CO/N=C/c1ccc(Sc2ccccc2N)c([N+](=O)[O-])c1	44*	-2	-6	-3	0
CC1CC(C)CN(S(=O)(=O)c2ccc(C(=O)N3CCN(c4ccccc4)CC3)cc2)C1 (centres undefined)	5	1	4	40*	-6
COc1ccccc1CN1CCNC(=O)C1CC(=O)N(C)Cc1cnccn1 (centres undefined)	49*	32	22	42*	8
COc1ccc(N=C2S/C(=C\c3cc(C)n(C)c3C)C(=O)N2C)cc1	0	8	12	41*	-1
COc1ccc(CN2CCCC(C(=O)c3cccc(OC(C)C)c3)C2)cc1Cn1cccn1 (centres undefined)	13	-1	-4	4	7
Cc1nc(NC(=O)c2cccc(Cl)c2)sc1C(=O)N1CCCCC1	4	-3	-8	-7	-14
SMILES	FXIIa inh	FXIa inh	Thrombin inh	KLK5 inh	Tb hexokinase
Cc1ccc(S(=O)(=O)/N=C(/c2ccc(F)cc2)N2CCCCC2)cc1	2	-1	-13	12	-5
CSc1nsc2nc(=O)c(/C=C3\C(C)=Nc4ccc(C)cc43)c(N)n12	42*	11	6	2	0
CC(C)OC(=O)c1cccc(NC(=O)CSc2nnc(N)s2)c1	103*	34	18	37	8
CCOc1ccccc1NC(=O)CCCn1cc([N+](=O)[O-])cn1	9	6	/	-1	3
CC(C)CCSc1nnc(N)s1	9	0	-1	0	-10
CCC(CC)c1nnc(NC(=O)Oc2ccccc2)s1	43*	30	2	2	5
Fc1ccc(-n2cc(CNCCc3cccnc3)c(-c3ccccc3Cl)n2)cc1	4	4	-5	-5	10
CCC(CC)C1=NN2C(=N)/C(=C\c3cc(C)n(-c4cccc(C)c4)c3C)C(=O)N=C2S1	7	7	0	-14	32
OC(COCc1ccccc1)CN1CCN(c2ccccc2)CC1 (centres undefined)	9	1	-5	-16	7
Cc1ccc(C(=O)Nc2cccnc2Oc2ccc(Cl)cc2)cc1	2	1	-5	-2	-7
O=C(Nc1nc(-c2ccc(Cl)s2)cs1)c1cccs1	73*	91*	39	16	-3
CCc1nnc(NC(=O)CCC(=O)N2CCN(C3CCCCC3)CC2)s1	15	8	-1	3	-2
O=C(O)CCCN=CC1=C(O)CNC1=O	0	-3	/	-3	2
COc1ccc(S(=O)(=O)n2nc(OC(=O)c3ccccc3)cc2N)cc1	23	35	4	51*	3
O=C(O)CC(NC(=O)C12CC3CC(CC(C3)C1)C2)c1ccc2c(c1)OCO2 (centres undefined)	10	-2	0	/	-9
O=C1C2CC=CCC2C(=O)N1c1ccc(NCCc2ccc(O)cc2)c([N+](=O)[O-])c1 (centres undefined)	22	22	6	1	1
CC1Cc2ccccc2N1S(=O)(=O)c1cccc2nsnc12 (centres undefined)	43*	19	2	21	-5
CCC(C)c1ccccc1NC(=O)COC(=O)c1ccc2c(c1)S(=O)(=O)c1ccccc1C2=O (centres undefined)	11	4	-14	-9	0
COC(=O)C(NC(=O)c1ccco1)(Nc1nc(C)cs1)C(F)(F)F (centres undefined)	54*	35	-6	-11	-6
Cc1ccc(C(=O)Nc2nncs2)cc1S(=O)(=O)N1CCOCC1	4	-9	-4	1	-3
CC(C)c1nc(SCc2c(F)cccc2Cl)c2c(=O)n(C)c(=O)n(C)c2n1	23	10	15	65*	2
CC(C)C(=O)n1nc(-c2cccnc2)nc1NCc1cccs1	-3	13	100*	-6	5
CC(=O)n1nc(-c2ccccc2)nc1NCc1ccc(N(C)C)cc1	-7	-6	61*	-24	5
Oc1ccc(/C=N/N(Cc2ccccc2)c2ccccc2)c(O)c1O	27	29	28	128*	11
CC1=NN(C(=O)c2ccc(Cn3cc([N+](=O)[O-])cn3)cc2)C(O)(C(F)(F)F)C1 (centres undefined)	-3	-4	-3	-10	2
CCNc1ccc2c(Cl)cc(=O)oc2c1	56*	31	0	-48	-12
N#Cc1nc(-c2ccccc2F)oc1NCc1ccccc1	15	16	14	42*	-6
CCOCCn1c(CN2CCOCC2)nc2c1c(=O)[nH]c(=O)n2C	2	-7	-6	41*	-2
CCN(CC)C(=O)c1sc(NC(=O)Cc2ccccc2)c(C#N)c1C	18	15	23	41*	0
